These results are taken from publication PMC5586103 (Bioorganic & medicinal chemistry letters, 2015).

For one data set, the system named is NSCLC cell line H460. The data set can be described thus: SRB cytotoxicity assay in NSCLC cell line H460. Format: cell-based. Particulars: for cytoselective anti-cancer effects in H460 and H460TaxR cells (in words): single concentration 10 µM, SRB, H460 and H460TaxR versus NHFB. A digest of the protocol:
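Sulforhodamine B (SRB) viability assay in H460 cells, run alongside drug-resistant H460TaxR and normal human fibroblasts (NHFB). The initial screen used a single test-compound concentration of 10 µM. DMSO served as the negative control, and viability in DMSO was set to 100%. Selected compounds were also tested across a range of doses in H460 and H460TaxR to give dose-dependent cytotoxicity.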
(In general: In SRB staining, fixed cells bind dye roughly in proportion to their protein.)

Data set [1] deals with normal human fibroblasts (NHFB). The data set can be described thus: SRB cytotoxicity assay in normal human fibroblasts. It is filed as cell-based. Particulars: Fibroblast, read-out: EC50 NHFB.
The nature of data set [2]: high throughput aqueous solubility assay. It is filed as physicochemical. The following applies: for aqueous solubility (in words): comparison within libraries.

pEC50: −log10 of the molar value.

As a reminder, the pEC50 is −log10 of the EC50, conventionally taken in molar units. As to `CCN(CC)c1ccc(/C=C2/SC(Nc3ccccc3)=NC2=O)cc1` [Compound 2], the “cytoselective anti-cancer effects in H460 and H460TaxR cells (in words)” value (shortened to “cytoselective anti-cancer effects”) in the data set on NSCLC cell line H460 was “good cytoselective anti-cancer effects”. The pEC50 in data set [1] is less than 4.00. Consider `CCN(CC)c1ccc(/C=C2/SC(N(c3ccccc3)c3ccccc3)=NC2=O)cc1` [Compound 27], for which the pEC50 in data set [1] was less than 4.00. `CN(C)c1ccc(/C=C2/SC(=Nc3ccccc3)NC2=O)cc1` [Compound 1]: the “cytoselective anti-cancer effects” value in the data set on NSCLC cell line H460 was “good cytoselective anti-cancer effects”. The pEC50 in data set [1] is less than 4.00. For `Cc1ccccc1NC1=NC(=O)/C(=C\c2ccc(N3CCNCC3)cc2)S1` [Compound 25], in data set [2], the “aqueous solubility (in words)” value was “largest improvement in aqueous solubility”. The “anti-cancer activity (in words)” value with NSCLC cell line H460 (H460 and H460TaxR) is “reduced anticancer activity”. For `O=C1N=C(Nc2ccccc2)S/C1=C/c1ccc(N2CCOCC2)cc1` [Compound 3], in data set [1], the pEC50 is less than 4.00.

With `CCN(CC)c1ccc(/C=C2/SC(N(C)c3ccccc3)=NC2=O)cc1` [Compound 32], the “aqueous solubility (in words)” value in data set [2] is given as “did not improve solubility”. In addition, in the data set with NSCLC cell line H460, the “cytoselective anti-cancer effects” value is listed as “potent cytoselective anti-cancer activity”. The pEC50 in data set [1] is less than 4.00. In the case of `CN(C)c1ccc(/C=C2/SC(=Nc3ccccc3Cl)NC2=O)cc1` [Compound 11], the “cytoselective anti-cancer effects” value with NSCLC cell line H460 is given as “good cytoselective anti-cancer effects”. Still for that read-out and setting: the entry for `CN1CCN(c2ccc(/C=C3/SC(Nc4ccccc4)=NC3=O)cc2)CC1` [Compound 4] is “good cytoselective anti-cancer effects”. For `CN(C1=NC(=O)/C(=C\c2ccc(N3CCNCC3)cc2)S1)c1ccccc1` [Compound 35], in the data set on NSCLC cell line H460 (H460 and H460TaxR), the “anti-cancer activity (in words)” value is recorded as “weak anti-cancer effects”. For `O=C1N=C(Nc2ccccc2)S/C1=C/c1ccc(N2CCNCC2)cc1` [Compound 5], the “aqueous solubility (in words)” value in data set [2] is “largest improvement in aqueous solubility”. In addition, in the data set on NSCLC cell line H460 (H460 and H460TaxR), the “anti-cancer activity (in words)” value is given as “reduced anticancer activity”. For the same molecule, the pEC50 in data set [1] is less than 4.00. Regarding `CN(C)c1ccc(/C=C2/SC(N(C)c3ccccc3)=NC2=O)cc1` [Compound 31], the “improvement in aqueous solubility” value in data set [2] (compared to compound 1) stood at 5 fold. The “improvement in anti-cancer activity (EC50)” value in the data set on NSCLC cell line H460 (H460 and H460TaxR, compared to compound 1) amounted to 10 fold. Also, the “cytoselective anti-cancer effects” value in the data set on NSCLC cell line H460 was “potent cytoselective anti-cancer activity”. On to `CN(C)c1ccc(/C=C2/SC(N(c3ccccc3)c3ccccc3)=NC2=O)cc1` [Compound 26], for which the pEC50 in data set [1] is less than 4.00. On to `Cc1ccccc1/N=C1\NC(=O)/C(=C\c2ccc(N(C)C)cc2)S1` [Compound 21], for which the “cytoselective anti-cancer effects” value with NSCLC cell line H460 is recorded as “good cytoselective anti-cancer effects”. For the molecule `CCN(CC)c1ccc(/C=C2/SC(Nc3ccccc3C)=NC2=O)cc1` [Compound 22], the “cytoselective anti-cancer effects” value in the data set with NSCLC cell line H460 is recorded as “good cytoselective anti-cancer effects”. As to `CN1CCN(c2ccc(/C=C3/SC(N(C)c4ccccc4)=NC3=O)cc2)CC1` [Compound 34], the “anti-cancer activity (in words)” value in the data set with NSCLC cell line H460 (H460 and H460TaxR) is on record as “weak anti-cancer effects”. For `O=C1N=C(Nc2ccc(O)cc2)S/C1=C/c1ccc(N2CCNCC2)cc1` [Compound 10], the “aqueous solubility (in words)” value in data set [2] is recorded as “largest improvement in aqueous solubility”. Also, the “anti-cancer activity (in words)” value in the data set with NSCLC cell line H460 (H460 and H460TaxR) is recorded as “reduced anticancer activity”. Consider `CN(C1=NC(=O)/C(=C\c2ccc(N3CCOCC3)cc2)S1)c1ccccc1` [Compound 33], for which the “aqueous solubility (in words)” value in data set [2] is recorded as “significantly better”. Further, the “anti-cancer activity (in words)” value in the data set with NSCLC cell line H460 (H460 and H460TaxR) was “weak anti-cancer effects”. For the same molecule, the pEC50 in data set [1] is less than 4.00. In the case of `CCN(CC)c1ccc(/C=C2/SC(Nc3ccccc3Cl)=NC2=O)cc1` [Compound 12], the “cytoselective anti-cancer effects” value with NSCLC cell line H460 is reported as “good cytoselective anti-cancer effects”.
